# Results reported in ChEMBL document CHEMBL5154931, “Structure-Activity Relationships of 8-Hydroxyquinoline-Derived Mannich Bases with Tertiary Amines Targeting Multidrug-Resistant Cancer” (J Med Chem, 2022).
# Assays:
# Assay type in all cases: functional
# [1] = Selectivity ratio of IC50 for cytotoxicity against human MES-SA cells assessed as cell growth inhibition to IC50 for cytotoxicity against multidrug resistance human MES-SA/Dx5 cells assessed as cell growth inhibition
# [2] = Selectivity ratio of IC50 for cytotoxicity against human MES-SA cells assessed as cell growth inhibition in presence of P-gp inhibitor Tariquidar to IC50 for cytotoxicity against multidrug resistance human MES-SA/Dx5 cells assessed as cell growth inhibition in presence of P-gp inhibitor Tariquidar
# [3] = Selectivity ratio of IC50 for cytotoxicity against human A-431 cells assessed as cell growth inhibition to IC50 for cytotoxicity against human A-431 cells expressing ABCB1 assessed as cell growth inhibition
# MES-SA [4] = assay: Cytotoxicity against human MES-SA cells assessed as cell growth inhibition incubated for 72 hrs in presence of P-gp inhibitor Tariquidar by PrestoBlue reagent based cell viability assay
# How it was run: (§1)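 MES-SA and doxorubicin-selected MES-SA/Dx5 cells in DMEM with 10% FBS, 5 mmol/L glutamine, penicillin/streptomycin; 5000 cells/well attached 24 h, serial compound dilutions for 72 h, with or without 1 μM tariquidar. 5% PrestoBlue added after supernatant removal, 1 h at 37 °C, read ex 555/em 585 nm. Mean IC50 with SD, 2–53 independent assays.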
# MES-SA [5] = assay: Cytotoxicity against human MES-SA cells assessed as cell growth inhibition incubated for 72 hrs by PrestoBlue reagent based cell viability assay; how it was run: as §1
# MES-SA/Dx5 [6] = assay: Cytotoxicity against multidrug resistance human MES-SA/Dx5 cells assessed as cell growth inhibition incubated for 72 hrs by PrestoBlue reagent based cell viability assay; settings: MES-SA/Dx5, 72 h; how it was run: as §1
# MES-SA/Dx5 [7] = assay: Cytotoxicity against multidrug resistance human MES-SA/Dx5 cells assessed as cell growth inhibition incubated for 72 hrs in presence of P-gp inhibitor Tariquidar by PrestoBlue reagent based cell viability assay; settings: MES-SA/Dx5, 72 h; how it was run: as §1
# A-431 [8] = assay: Cytotoxicity against human A-431 cells assessed as cell growth inhibition after 72 hrs by PrestoBlue reagent based cell viability assay; settings: A-431, 72 h
# How it was run: (§2)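 A431 and retrovirally P-gp (ABCB1)-transduced A431 cells kept in supplemented DMEM; 5000 cells/well attached 24 h, then serial compound dilutions for 72 h. Medium removed, 5% PrestoBlue (resazurin) added, 1 h at 37 °C, fluorescence ex 555/em 585 nm.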
# A-431 [9] = assay: Cytotoxicity against human A-431 cells expressing ABCB1 assessed as cell growth inhibition incubated for 72 hrs by PrestoBlue reagent based cell viability assay; settings: A-431, 72 h; how it was run: as §2
Structure (SMILES),Ratio IC50 [1],Ratio IC50 [2],Ratio IC50 [3],also measured
CC(C)OCc1cc(CN2CCN(c3ccccc3)CC2)c(O)c2ncccc12,4.3,1.5,3.9,–
Oc1c(CN2CCCC2)ccc2cccnc12,–,–,5.2,–
CCOCc1cc(CN2CCCCC2)c(O)c2ncccc12,–,–,6,–
Oc1c(CN2CCCCCC2)cc(Cl)c2cccnc12,–,1.3,2.1,–
CCOC(=O)C1CCN(Cc2cc(Cl)c3cccnc3c2O)CC1,–,–,4.1,–
CN1CCN(Cc2ccc3cccnc3c2O)CC1,–,–,2.3,–
CC1CCN(Cc2cc(COC(C)C)c3cccnc3c2O)CC1,–,–,4.1,–
CCN1CCN(Cc2ccc(O)c3ncccc23)CC1,0.8,–,–,–
Oc1c(C(c2ccncc2)N2CCOCC2)ccc2cccnc12 (stereo unspecified),–,1.4,–,–
Cc1ccc(C(c2cc(Cl)c3cccnc3c2O)N2CCCC2)cc1 (stereo unspecified),2.3,–,–,–
CCOCc1cc(CN2CCOCC2)c(O)c2ncccc12,1.9,–,4.1,–
Oc1c(CN2CCN(c3ccccn3)CC2)cc(Cl)c2cccnc12,–,–,1.2,–
Cc1ccccc1N1CCN(Cc2ccc(O)c3ncccc23)CC1,–,–,0.7,–
Oc1c(C(c2ccccn2)N2CCOCC2)cc(Cl)c2cccnc12 (stereo unspecified),1.6,–,–,–
CN1CCN(Cc2cc(Cl)c3cccnc3c2O)CC1,–,–,2.3,–
Oc1c(C(c2ccccn2)N2CCCC2)cc(Cl)c2cccnc12 (stereo unspecified),–,–,3.7,–
CCCOCc1cc(CN2CCCCC2)c(O)c2ncccc12,–,1.5,4.6,–
CCN1CCN(C(c2cc(Cl)c3cccnc3c2O)N2CCCC2)CC1 (stereo unspecified),2.8,1.3,1.7,IC50 (MES-SA [4]; read-out: pIC50 (converted)): 3.31 µM; IC50 (MES-SA [5]; read-out: pIC50 (converted)): 3.31 µM; IC50 (MES-SA/Dx5 [6]; read-out: pIC50 (converted)): 1.17 µM; IC50 (MES-SA/Dx5 [7]): 2.45 µM; IC50 (A-431 [8]): 8.71 µM; IC50 (A-431 [9]): 5.13 µM
CCN(CC)Cc1ccc2cccnc2c1O,–,–,2.7,–
CN1CCN(C(c2cccnc2)c2ccc3cccnc3c2O)CC1 (stereo unspecified),1.5,–,–,–
CCN(CC)Cc1cc(Cl)c2cccnc2c1O,–,–,6.2,–
Oc1ccc(CN2CCOCC2)c2cccnc12,0.7,–,–,–
CC1CCN(Cc2cc(Cl)c3cccnc3c2O)CC1,–,–,6.1,–
COCc1cc(CN2CCCCC2)c(O)c2ncccc12,–,1.3,6.3,–

Structure (SMILES),Ratio IC50 [1],Ratio IC50 [2],Ratio IC50 [3],also measured
CCN1CCN(C(c2cccnc2)c2ccc3cccnc3c2O)CC1 (stereo unspecified),2.1,1,–,–
Oc1ccc(CN2CCN(c3ccccc3)CC2)c2cccnc12,0.9,–,–,–
Oc1c(C(c2cccnc2)N2CCCC2)ccc2cccnc12 (stereo unspecified),1.8,–,–,–
Oc1c(C(c2cccs2)N2CCCCC2)ccc2cccnc12 (stereo unspecified),0.8,–,–,–
Oc1c(CN2CCCC2)cc(Cl)c2cccnc12,–,–,3.8,–
Oc1c(C(c2ccccn2)N2CCOCC2)ccc2cccnc12 (stereo unspecified),1.6,–,–,–
Oc1c(CN2CCCC2)cc(Br)c2cccnc12,9.8,1.5,2.9,IC50 (MES-SA/Dx5 [7]): 2.69 µM
CN1CCN(C(c2ccncc2)c2ccc3cccnc3c2O)CC1 (stereo unspecified),–,1.6,–,–
CCOCc1cc(CN2CCCC2)c(O)c2ncccc12,–,1.7,6,–
Oc1c(CN2CCCCC2)ccc2cccnc12,–,–,4.1,–
CCOCc1cc(CN2CCN(c3ccccc3)CC2)c(O)c2ncccc12,–,1.5,3.1,–
CN1CCN(Cc2cnc3ccccc3c2O)CC1,1.99,–,–,–
COCc1cc(CN2CCC(C)CC2)c(O)c2ncccc12,–,1.4,6.1,–
Oc1c(CN2CCCCC2)cc(Br)c2cccnc12,10.8,–,3.2,–
Oc1ccc(CN2CCCC2)c2cccnc12,1.5,–,–,–
Oc1c(CN2CCOCC2)cc(Br)c2cccnc12,2.5,1.5,3.1,–
CCN1CCN(C(c2cccnc2)c2cc(Cl)c3cccnc3c2O)CC1 (stereo unspecified),0.9,–,–,–
Oc1cccc2cccnc12 [OXYQUINOLINE],–,2.3,–,–
Oc1c(CN2CCc3ccccc3C2)ccc2cccnc12,–,1.5,2,IC50 (MES-SA [4]; read-out: IC50): 2.59 µM
Oc1c(C(c2ccncc2)N2CCCCC2)ccc2cccnc12 (stereo unspecified),1.9,–,7.8,–
COCc1cc(CN2CCN(c3ccccc3)CC2)c(O)c2ncccc12,2.2,–,3.9,–
Oc1c(CN2CCN(c3ccccc3)CC2)cc(Cl)c2cccnc12,6,–,1.3,–
CC(C)OCc1cc(CN2CCOCC2)c(O)c2ncccc12,–,–,2.5,–
CCN1CCN(C(c2cccs2)c2ccc3cccnc3c2O)CC1 (stereo unspecified),0.6,–,–,–

Structure (SMILES),Ratio IC50 [1],Ratio IC50 [2],Ratio IC50 [3],also measured
Oc1c(C(c2ccccc2)N2CCOCC2)ccc2cccnc12 (stereo unspecified),1.8,–,–,–
Oc1c(C(c2ccccc2)N2CCCCC2)cc(Cl)c2cccnc12 (stereo unspecified),1.1,–,–,–
Oc1ccc(CN2CCCCCC2)c2cccnc12,1.2,–,–,–
CN1CCN(C(c2cccs2)c2ccc3cccnc3c2O)CC1 (stereo unspecified),0.8,–,–,–
Oc1c(C(c2ccncc2)N2CCCC2)ccc2cccnc12 (stereo unspecified),1.6,–,–,–
CN1CCN(C(c2ccccn2)c2cc(Cl)c3cccnc3c2O)CC1 (stereo unspecified),1.2,–,2.8,–
CCCCOCc1cc(CN2CCN(C)CC2)c(O)c2ncccc12,–,–,2.4,–
CC(C)OCc1cc(CN2CCCCC2)c(O)c2ncccc12,–,1.3,3.9,–
CCOCc1cc(CN2CCC(C)CC2)c(O)c2ncccc12,–,1.5,5,–
COCc1cc(CN2CCOCC2)c(O)c2ncccc12,1.7,1.1,2.8,–
Oc1c(C(c2cccnc2)N2CCOCC2)cc(Cl)c2cccnc12 (stereo unspecified),1.6,–,–,–
COCc1cc(CN2CCCC2)c(O)c2ncccc12,–,3,13.1,–
Oc1c(C(c2cccs2)N2CCOCC2)cc(Cl)c2cccnc12 (stereo unspecified),0.6,–,–,–
CCCOCc1cc(CN2CCN(c3ccccc3)CC2)c(O)c2ncccc12,–,1.7,2.4,–
CCN1CCN(C(c2ccccn2)c2cc(Cl)c3cccnc3c2O)CC1 (stereo unspecified),1.2,–,–,–
COCc1cc(CN2CCN(C)CC2)c(O)c2ncccc12,–,–,2.9,–
Oc1ccccc1CN1CCNCC1,–,–,–,IC50 (MES-SA [5]; read-out: IC50): > 100 µM; IC50 (MES-SA/Dx5 [6]; read-out: IC50): > 100 µM
Oc1c(C(c2ccccn2)N2CCCC2)ccc2cccnc12 (stereo unspecified),–,–,4.4,–
CCOCc1cc(CN2CCN(C)CC2)c(O)c2ncccc12,–,1.3,2.9,–
Oc1c(CN2CCN(c3ccc(F)cc3)CC2)cc(Cl)c2cccnc12,–,–,1.3,–
Oc1c(CN2CCCCC2)cc(Cl)c2cccnc12,–,–,3.9,–
Oc1c(C(c2ccccn2)N2CCCCC2)cc(Cl)c2cccnc12 (stereo unspecified),–,2.5,2.1,–
CCCOCc1cc(CN2CCN(C)CC2)c(O)c2ncccc12,–,1.7,3,–
